ChEMBL document CHEMBL1155638, “Anti-AIDS agents 38. Anti-HIV activity of 3-O-acyl ursolic acid derivatives” (J Nat Prod, 2000)

Experiments:
[1] = Therapeutic index, IC50 for human T-lymphoid H9 cells to EC50 for HIV1 3B isolate; assay type: cell-based; details: read-out: Ratio IC50/EC50
Outline: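 Ratio of IC50 (Coulter count, mock-infected H9 cells, 4 days) to EC50 (p24 ELISA, HIV-1 IIIB-infected H9 cells, 4 days), both determined in parallel within the same assay.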

H9 (human) = experiment: Cytotoxicity against human H9 cells assessed as growth inhibition after 4 days
[2] = test system: Human immunodeficiency virus 1; experiment: Antiviral activity against HIV1 replication in human H9 cells; details: for EC50: Homo sapiens, H9; for Activity: human, h9

**Q.** Which selectivity ratio [1] does the source give for `CC1(C)CC[C@]2(C(=O)O)CC[C@]3(C)C(=CC[C@@H]4[C@@]5(C)CC[C@H](OC(=O)CC(C)(C)C(=O)O)C(C)(C)[C@@H]5CC[C@]43C)[C@@H]2C1` here?
**A.** 22300

**Q.** With `C[C@H]1[C@H](C)CC[C@]2(C(=O)O)CC[C@]3(C)C(=CC[C@@H]4[C@@]5(C)CC[C@H](OC(=O)CC(C)(C)C(=O)O)C(C)(C)[C@@H]5CC[C@]43C)[C@H]12` as the compound, how does the IC50 (H9 (human); H9, 96 h) read?
**A.** 49.5 µM

**Q.** And the EC50 [2]?
**A.** 2.1 µM

**Q.** And the selectivity ratio [1]?
**A.** 23.6

**Q.** For `C[C@H]1[C@H](C)CC[C@]2(C(=O)O)CC[C@]3(C)C(=CC[C@@H]4[C@@]5(C)CC[C@H](OC(=O)CC(C)(C)CC(=O)O)C(C)(C)[C@@H]5CC[C@]43C)[C@H]12`, which IC50 (H9 (human); H9, 96 h) is on record?
**A.** 7 µM

**Q.** And the Activity [2]?
**A.** Not Active

**Q.** With `C[C@H]1[C@H](C)CC[C@]2(C(=O)O)CC[C@]3(C)C(=CC[C@@H]4[C@@]5(C)CC[C@H](OC(=O)COCC(=O)O)C(C)(C)[C@@H]5CC[C@]43C)[C@H]12` as the compound, how does the IC50 (H9 (human); H9, 96 h) read?
**A.** 48.2 µM

**Q.** And the EC50 [2]?
**A.** 0.31 µM

**Q.** And the selectivity ratio [1]?
**A.** 156

**Q.** Which IC50 (H9 (human); H9, 96 h) does the source give for `C[C@H]1[C@H](C)CC[C@]2(C(=O)O)CC[C@]3(C)C(=CC[C@@H]4[C@@]5(C)CC[C@H](OC(=O)C(C)(C)CC(=O)O)C(C)(C)[C@@H]5CC[C@]43C)[C@H]12` here?
**A.** 30.7 µM

**Q.** And the Activity [2]?
**A.** Not Active

**Q.** For `CC(C)CC(=O)O[C@H]1CC[C@]2(C)[C@H]3CC=C4[C@@H]5[C@@H](C)[C@H](C)CC[C@]5(C(=O)O)CC[C@@]4(C)[C@]3(C)CC[C@H]2C1(C)C`, which IC50 (H9 (human); H9, 96 h) is on record?
**A.** > 18.5 µM

**Q.** And the Activity [2]?
**A.** Not Active

**Q.** With `C[C@H]1[C@H](C)CC[C@]2(C(=O)O)CC[C@]3(C)C(=CC[C@@H]4[C@@]5(C)CC[C@H](OC(=O)CC(C)(C)C)C(C)(C)[C@@H]5CC[C@]43C)[C@H]12` as the compound, how does the IC50 (H9 (human); H9, 96 h) read?
**A.** > 18 µM

**Q.** And the Activity [2]?
**A.** Not Active

**Q.** Which IC50 (H9 (human); H9, 96 h) does the source give for `C[C@H]1[C@H](C)CC[C@]2(C(=O)O)CC[C@]3(C)C(=CC[C@@H]4[C@@]5(C)CC[C@H](OC(=O)CCC(=O)O)C(C)(C)[C@@H]5CC[C@]43C)[C@H]12` here?
**A.** 44.9 µM

**Q.** What about the EC50 [2] of the same compound?
**A.** 15.3 µM

**Q.** And the selectivity ratio [1]?
**A.** 2.9

**Q.** With `C[C@H]1[C@H](C)CC[C@]2(C(=O)O)CC[C@]3(C)C(=CC[C@@H]4[C@@]5(C)CC[C@H](OC(=O)CCCC(=O)O)C(C)(C)[C@@H]5CC[C@]43C)[C@H]12` as the compound, how does the IC50 (H9 (human); H9, 96 h) read?
**A.** 30.7 µM

**Q.** What about the EC50 [2] of the same compound?
**A.** 6.4 µM

**Q.** What about the selectivity ratio [1] of the same compound?
**A.** 4.8

**Q.** With `C[C@H]1[C@H](C)CC[C@]2(C(=O)O)CC[C@]3(C)C(=CC[C@@H]4[C@@]5(C)CC[C@H](O)C(C)(C)[C@@H]5CC[C@]43C)[C@H]12` as the compound, how does the IC50 (H9 (human); h9) read?
**A.** 1.8 µM

**Q.** For `C=C(C)[C@@H]1CC[C@]2(C(=O)O)CC[C@]3(C)[C@H](CC[C@@H]4[C@@]5(C)CC[C@H](O)C(C)(C)[C@@H]5CC[C@]43C)[C@@H]12` [BETULINIC ACID], which IC50 (H9 (human); H9, 96 h) is on record?
**A.** 12.9 µM

**Q.** And the selectivity ratio [1]?
**A.** 9.2

**Q.** Which results are given for `C=C(C)[C@@H]1CC[C@]2(C(=O)O)CC[C@]3(C)[C@H](CC[C@@H]4[C@@]5(C)CC[C@H](OC(=O)CC(C)(C)C(=O)O)C(C)(C)[C@@H]5CC[C@]43C)[C@@H]12` [BEVIRIMAT]?
**A.** IC50 (H9 (human); H9, 96 h): 7 µM; EC50 [2]: < 0.00035 µM; selectivity ratio [1]: > 20000

**Q.** With `CC1(C)CC[C@]2(C(=O)O)CC[C@]3(C)C(=CC[C@@H]4[C@@]5(C)CC[C@H](O)C(C)(C)[C@@H]5CC[C@]43C)[C@@H]2C1` [OLEANOLIC_ACID] as the compound, how does the selectivity ratio [1] read?
**A.** 12.9

**Q.** Which EC50 [2] does the source give for `C[C@@H]1CC[C@]2(C(=O)O)CC[C@]3(C)C(=CC[C@@H]4[C@@]5(C)CC[C@H](O)C(C)(C)[C@@H]5CC[C@]43C)[C@@H]2[C@]1(C)O` [POMOLIC ACID] here?
**A.** 3 µM

**Q.** And the selectivity ratio [1]?
**A.** 16.3
